# Measurements of several laboratories.
Structure (SMILES),assay,system,conditions,measurement,result
COc1cc(O)cc(/C=C/c2ccccc2)c1,HPLC,,,chromatographic logP,> 3.14
N#CN1C[C@H](n2nc(-c3ccc(Oc4ccc(Cl)cn4)cc3)c(C(N)=O)c2N)CCC12CC2,,"human, plasma","oral, 600 mg, fed",MRT,33 h
CC(C)(O)c1ccccc1-c1ccc2[nH]c(/C=C/c3ccc(C(F)(F)F)cc3)nc2c1,,"male human, plasma","oral, 50 mg, single dose, fasted, healthy volunteers",MRT,99.5 h
CC(C)(C)c1ccc(O)c(CN(Cc2cc(C(C)(C)C)ccc2O)C2CCC(NC(N)=O)CC2)c1 (stereo not drawn),,"male C57BL/6 mouse, brain","intraperitoneal, 5 mg/kg, single dose",half-life,7.1 h
c1ccc(-c2nc(N3CCC(c4ccccn4)C3)c3ccccc3n2)nc1 (stereo not drawn),,"female BALB/c mouse, plasma","oral, 50 mg/kg, 4 h",concentration,826 ng/mL
CC(C)Oc1cccc(-c2cnc(N3CCC(C(N)=O)CC3)s2)c1,,"male Swiss mouse, plasma","oral, 30 mg/kg, 2 h, single dose",concentration,206 ng/mL
CC(C)(Nc1nc(-c2ccccn2)nc2ccccc12)c1ccccn1,,"female BALB/c mouse, plasma","intravenous, 1 mg/kg, 8 h",concentration,6 ng/mL
O=c1nc(N2CCN(CC3CCCCC3)CC2)sc2c([N+](=O)[O-])cc(C(F)(F)F)cc12,,"CD-1 mouse, plasma","intravenous, 10 mg/kg, 8 h",concentration,44.4 ng/mL
c1cnc2ccc(Nc3nc(NC4CC4)c4nc[nH]c4n3)cc2c1,,"human, plasma","oral, 800 mg/m², patients",MRT(0-t),9.6 h
Nc1ccc(-c2ccc3ncc(-c4noc(C(F)(F)F)n4)cc3c2)cc1,metabolic stability,"beagle dog, liver microsomes",1 µM,scaled CLint,115 mL/min/kg
O=C1NN=C(N=Cc2ccccc2O)C1=NNn1c(-c2ccccc2)nc2ccccc2c1=O,,,,logP,3.68
CC[C@H](C)[C@@H]1NC(=O)[C@@](C)(NC(=O)[C@H](CCCNC(=N)N)NC(=O)[C@H](CC(C)C)NC(=O)[C@@H](NC(=O)[C@H](CCC(N)=O)NC(=O)[C@H](CC(C)C)NC(C)=O)[C@@H](C)O)CCCC=CCCC[C@@](C)(C(=O)N[C@@H](CC(C)C)C(=O)N[C@@H](Cc2ccc3ccccc3c2)C(N)=O)NC(=O)[C@H](CCCNC(=N)N)NC(=O)[C@H](CCC(N)=O)NC1=O,,"male BALB/c mouse, plasma","intraperitoneal, 5 mg/kg",half-life,3.09 h
CS(=O)(=O)CCC#N,,"human, plasma","oral, 100 mg, single dose, fasted",MRT,30.5 h
CC(C)CN(C[C@@H](O)[C@H](Cc1ccccc1)NC(=O)O[C@H]1CO[C@H]2OCC[C@H]21)S(=O)(=O)c1ccc(N)cc1,,"BALB/c mouse, plasma","intravenous, 25 mg/kg, 6 h",concentration,119 ng/mL
Cn1cnc2c(F)c(Nc3ccc(Br)cc3Cl)c(C(=O)NOCCO)cc21,,"nude mouse, liver","oral, 10 mg/kg, single dose, tumour-bearing",half-life,2.7 h
Oc1cccc(/C=C/c2ccccc2)c1,HPLC,,,chromatographic logP,> 3.14
CC1=NN(CNc2ccccn2)C(=O)C1=NNn1c(-c2ccccc2)nc2ccccc2c1=O,,,,logP,3.87
COc1ccc2nccc(N3CCc4c(cc(Cn5ccnc5)cc4-c4cn(C)nc4C(F)(F)F)C3=O)c2c1,,"male CD-1 mouse, plasma","oral, 10 mg/kg",half-life,1.2 h
O=C(O)C1CCN(c2ncc(-c3ccc4c(c3)OCCCO4)s2)CC1,,"male Swiss mouse, plasma","oral, 30 mg/kg, 12 h, single dose",concentration,1640 ng/mL
O=S(=O)(c1ccc(-c2ccc3nccc(Nc4ccncn4)c3c2)cc1)N1CCOCC1,,"female BALB/c mouse, plasma","intraperitoneal, 10 mg/kg, 4.8 min",concentration,2340 ng/mL
COc1cc(/C=C/c2ccccc2)cc(OC)c1,HPLC,,,chromatographic logP,> 3.14
